M5 ag: agonists of human muscarinic M5 receptor (CHRM5). CHO-K1 hM5 cells, Fluo-8 calcium fluorescence; 0% DMSO wells, 100% maximal acetylcholine response. activation, % at 3 µM. 360,000 compounds, 0.19% hits. AID 624037;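 active means activation above the run's mean over test compounds plus 3 SD, cut at about 23% in these data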;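 further: signal is peak over basal fluorescence ratio across the kinetic read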
Target sequence (P08912 whole entry, looked up): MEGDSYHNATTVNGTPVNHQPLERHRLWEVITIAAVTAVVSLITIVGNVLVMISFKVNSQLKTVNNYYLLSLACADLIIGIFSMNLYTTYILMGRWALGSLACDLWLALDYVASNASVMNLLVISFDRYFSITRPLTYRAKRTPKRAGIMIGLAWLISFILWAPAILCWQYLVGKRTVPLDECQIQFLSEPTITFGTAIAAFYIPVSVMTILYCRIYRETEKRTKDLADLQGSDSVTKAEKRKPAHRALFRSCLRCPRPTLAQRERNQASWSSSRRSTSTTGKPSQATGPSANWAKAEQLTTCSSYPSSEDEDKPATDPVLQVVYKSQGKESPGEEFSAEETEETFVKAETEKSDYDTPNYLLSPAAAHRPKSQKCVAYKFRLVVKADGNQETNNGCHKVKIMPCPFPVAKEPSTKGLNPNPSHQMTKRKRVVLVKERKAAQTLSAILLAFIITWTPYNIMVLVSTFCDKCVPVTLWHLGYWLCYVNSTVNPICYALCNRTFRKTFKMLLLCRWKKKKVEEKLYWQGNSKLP
M5 PAM: CHRM5 positive allosteric modulation; CHO-K1 hM5, Fluo-8 calcium, ACh EC20 PAM; 0% = ACh EC20, 100% = ACh EC100; activation, % at 3 µM; P08912; AID 624038; 360,000 compounds, 0.3% hits;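 active means activation above the run cutoff, the mean activation of all test compounds plus 3 SD, cut at about 18% in these data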
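System: CHO-K1 hM5 cells. Reagent: acetylcholine, EC20 level. Compound dosing: single dose, 3 µM nominal final test concentration. Timing: Post-acetylcholine fluorescence recording 140 s. Detection: Fluo-8 calcium fluorescence. Read-out: % activation, ACh-normalized. Benchmarks: ACh EC20 and EC100 wells. Repeats: singlicate, one well per test compound.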
CHRM1 PAM: potentiates human M1 receptor response to acetylcholine; activation, % at 3 µM; 360,000 compounds, 0.088% hits; CHO-K1 hM1, Fluo-8 calcium fluorescence, ACh EC20; 0% = ACh EC20, 100% = maximal ACh; AID 588819; in the data active means activation above about 19%, passing the limit was not always enough
M1 antag: human CHRM1 antagonism; P11229; inhibition, % at 3 µM; CHO-K1 hM1, Fluo-8 calcium fluorescence, ACh EC80 antagonist; 360,000 compounds, 1.3% hits;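 active means percent inhibition above its own plate's cutoff, namely the mean of that plate's compound wells plus 3 SD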;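 further: peak over basal fluorescence ratio during 140 s after agonist addition; 0% = ACh EC80 plus DMSO and 100% = DMSO alone without agonist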
M5 antag: blocks acetylcholine activation of human M5 receptor; CHO-hM5 cells, Fluo-8 calcium fluorescence, ACh EC80; inhibition, % at 3 µM; 360,000 compounds, 0.59% hits;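 active means inhibition above a per-plate cutoff, the mean of that plate's test compounds plus 3 SD, cut at about 27% in these data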;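 further: 0% = acetylcholine EC80 with DMSO and 100% = DMSO without agonist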
M1 ag: human M1 muscarinic receptor agonism; P11229; activation, % at 3 µM; CHO-K1 hM1, Fluo-8 calcium fluorescence, agonist mode; 0% DMSO, 100% acetylcholine EC100; 360,000 compounds, 0.33% hits; AID 588814;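 active means activation above the run's mean compound activation plus 3 SD, cut at about 16% in these data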;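 further: peak over basal fluorescence ratio within a 140 s kinetic read after compound addition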
Numbers without * were called inactive. Shown are actives, neighbours in structure and some others; about 2.2% of the full set was active somewhere.

SMILES	M5 ag	M5 PAM	CHRM1 PAM	M1 antag	M5 antag	M1 ag
COc1ccc2c(c1)CC1(CN2C)C(=O)NC(=O)N(CCc2ccccc2)C1=O (stereo unspecified)	-0.5	0.8	6.5	-1.7	1.4	-4.5
C(#CCN1CCCCC1)COCc1ccccc1	-14.5	9.2	-5.4	16.3	5.5	-6.5
CC=C(CC)C1(CC)C(=O)NC(=S)NC1=O	1.2	-0.5	2.3	-4.8	-4.3	-3.5
CC12CCC(=O)C=C1CC(N1CC1)C1C2CCC2(C)C(O)CCC12 (stereo unspecified)	0.8	2.4	5.4	-19.2	7.3	-3.5
COC(=O)C1=C(c2ccc(OCc3ccccc3)c(F)c2)C[C@@H]2CC[C@H]1N2C	-2.2	-13.1	-24.4	28.7*	19.0	-8.2
CN(C)CC#CCn1c2ccccc2c2ccccc21	-18.4	-3.9	-12.3	14.6	-1.1	-4.7
OC(CC#CCN1CCCCCC1)(c1ccccc1)C1CCCC1 (stereo unspecified)	-20.9	-32.2	-30.0	99.5*	83.8*	-6.5
COC(=O)C1=C(c2ccc(F)cc2OCc2ccccc2)C[C@@H]2CC[C@H]1N2C	-10.1	-29.1	-10.6	12.6	21.1	-8.5
CC1(C(O)(C#CCN2CCCCC2)c2ccccc2)CCCC1 (stereo unspecified)	-15.5	-34.3	-21.5	100.0*	99.4*	-7.6
CCCC1(CCO)C(=O)NC(=S)NC1=O	0.1	7.1	9.6	-15.9	6.2	-0.5
OC(Cn1c2ccccc2c2ccccc21)C[n+]1cccc2ccccc21 (stereo unspecified)	-12.7	-21.8	-21.9	62.6*	58.2*	-6.9
CCN1/C(=C\C=C\C2=[N+](CC)c3ccccc3C2(C)C)C(C)(C)c2ccccc21	301.7*	-51.9	-19.6	96.4*	93.7*	387.8*
CCC(C)N1C(=O)NC(=O)C2(Cc3c(ccc4ccccc34)N(C)C2)C1=O (stereo unspecified)	-4.1	-47.6	-15.0	44.0*	16.8	2.8
Cc1cc(NC(=O)CCl)on1	3.2	1.9	8.3	-11.8	0.1	-3.1
COc1ccc(C2=NS(=O)(=O)N(C)C(C(=O)N3CCC4(CC3)OCCO4)=C2)cc1OC	-4.1	0.9	4.1	-5.6	-0.9	-2.2
C(#CCN1CCCC1)CN1CCCC1	-7.0	-1.1	5.5	7.0	0.4	9.8
CN(C)CC#CCC(O)(c1ccccc1)C1CCCC1 (stereo unspecified)	-7.7	-17.4	-27.8	99.4*	94.3*	-7.1
O=C(NCC1=C(c2ccc3ccccc3c2)C[C@@H]2CC[C@H]1N2Cc1ccco1)c1nccs1	-2.0	-6.7	-17.4	21.4	15.9	-10.6
COC(=O)C1=C(c2ccc(OCc3ccccc3)cc2)C[C@@H]2CC[C@H]1N2C	-1.7	-15.0	-28.3	33.7*	-3.0	-10.2

Compound activity: PubChem, The Scripps Research Institute Molecular Screening Center
